inhibition, Activity and ΔTm data for one compound are collected here from ChEMBL document CHEMBL4350961, “Discovery of Pyrrolo[3,2- d]pyrimidin-4-one Derivatives as a New Class of Potent and Cell-Active Inhibitors of P300/CBP-Associated Factor Bromodomain” (J Med Chem, 2019).

Test [1] addresses Phosphatidylinositol 4-phosphate 3-kinase C2 domain-containing subunit alpha (Homo sapiens) (UniProt O00443). In words: Inhibition of recombinant human PI3KC2alpha (299 to end residues) at 10 uM using phosphatidylinositol as substrate measured after 40 mins by HTRF assay.
In test [2] the test system is Discoidin domain-containing receptor 2 (Homo sapiens), Q16832 [UNDEFINED MUTATION]. Nature of the test: Inhibition of recombinant human DDR2 S642A mutant (467 to end residues) at 10 uM using KKSRGDYMTMQIG as substrate measured after 40 mins in presence of [gamma33P]ATP by scintillation counting method.
Test [3] addresses Bromodomain adjacent to zinc finger domain protein 2A (Homo sapiens) (UniProt Q9UIF9). In words: Binding affinity to human partial length BAZ2A (M1792 to L1905 residues) expressed in bacterial expression system at 1 uM by BROMOscan assay. In short, it runs like this: (§1)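 BROMOscan bromodomain cross-screen run by an outside service, compound at 1 µM against 32 recombinant bromodomains. Binding given as percent of control.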

Test [4] addresses Bromodomain-containing protein 4 (Homo sapiens) (UniProt O60885). In words: Binding affinity to human N-terminal His-tagged BRD4 bromodomain1 assessed as change in melting temperature at 10 uM by SYPRO orange dye-based fluorescence assay. The procedure, abridged: (§2)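 Thermal shift with His-tagged human bromodomain at 2 μM final in 10 mM HEPES pH 7.5, 500 mM NaCl. Compound at 10 μM final with 0.1% DMSO; SYPRO Orange at 1:1000. Equilibrated 3 min at 25 °C, then heated from 25 to 95 °C at 1 °C/min. Melting temperature shift taken from fluorescence; at least duplicate.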

Test [5] has as its target Histone acetyltransferase p300 (Homo sapiens) (UniProt Q09472). In words: Binding affinity to human N-terminal His-tagged EP300 assessed as change in melting temperature at 10 uM by SYPRO orange dye-based fluorescence assay. In short, it runs like this: as §2
In test [6] the target is cAMP-dependent protein kinase catalytic subunit alpha (Homo sapiens) (UniProt P17612). Nature of the test: Inhibition of recombinant full-length human PKA at 10 uM using Kemptide as substrate measured after 40 mins in presence of [gamma33P]ATP by scintillation counting method.
Test [7] deals with LIM domain kinase 1 (Homo sapiens) (UniProt P53667). In words: Inhibition of recombinant human LIMK1 (285 to 638 residues) at 10 uM using cofilin as substrate measured after 40 mins in presence of [gamma33P]ATP by scintillation counting method.
Test [8] has as its target 5'-AMP-activated protein kinase catalytic subunit alpha-1 (Homo sapiens) (UniProt Q13131). Nature of the test: Inhibition of recombinant full-length human AMPKalpha1 at 10 uM using AMARAASAAALARRR as substrate measured after 40 mins in presence of [gamma33P]ATP by scintillation counting method.
Test [9] has as its target Tyrosine-protein kinase Yes (Homo sapiens) (UniProt P07947). Nature of the test: Inhibition of recombinant full-length human Yes at 10 uM using poly(Glu, Tyr) 4:1 as substrate measured after 40 mins in presence of [gamma33P]ATP by scintillation counting method.
For test [10], the target named is Serine/threonine-protein kinase MAK (Homo sapiens) (UniProt P20794). In words: Inhibition of recombinant full-length human MAK at 10 uM using RRRFRPASPLRGPPK as substrate measured after 120 mins in presence of [gamma33P]ATP by scintillation counting method.
For test [11], the target named is Dual specificity mitogen-activated protein kinase kinase 1 (Homo sapiens) (UniProt Q02750). Nature of the test: Inhibition of recombinant full-length human MEK1 at 10 uM using unactive MAPK2 as substrate measured after 40 mins in presence of [gamma33P]ATP by scintillation counting method.
Dual specificity mitogen-activated protein kinase kinase 1 (Homo sapiens), sequence (Q02750 whole entry): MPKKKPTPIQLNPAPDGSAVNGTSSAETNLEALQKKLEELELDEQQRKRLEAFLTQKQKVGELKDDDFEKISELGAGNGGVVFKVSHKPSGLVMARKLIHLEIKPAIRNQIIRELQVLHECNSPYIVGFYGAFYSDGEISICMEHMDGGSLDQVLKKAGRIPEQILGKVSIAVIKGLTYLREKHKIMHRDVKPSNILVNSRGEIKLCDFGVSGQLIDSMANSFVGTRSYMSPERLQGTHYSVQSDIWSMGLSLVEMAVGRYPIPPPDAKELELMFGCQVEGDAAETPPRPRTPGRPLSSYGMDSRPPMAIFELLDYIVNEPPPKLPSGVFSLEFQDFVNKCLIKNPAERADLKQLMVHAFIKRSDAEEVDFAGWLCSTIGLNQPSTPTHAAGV
Test [12] concerns the target Rhodopsin kinase GRK1 (Homo sapiens) (UniProt Q15835). In words: Inhibition of recombinant full-length human GRK1 at 10 uM using KKKKERLLDDRHDSGLDSMKDEE as substrate measured after 40 mins in presence of [gamma33P]ATP by scintillation counting method.
Test [13] addresses SRSF protein kinase 3 (Homo sapiens) (UniProt Q9UPE1). In words: Inhibition of recombinant full-length human MSSK1 at 10 uM using ERMRPRKRQGSVRRRV as substrate measured after 40 mins in presence of [gamma33P]ATP by scintillation counting method.
Test [14] has as its target Tyrosine-protein kinase ZAP-70 (Homo sapiens) (UniProt P43403). In words: Inhibition of recombinant full-length human ZAP70 at 10 uM using poly(Glu, Tyr) 4:1 as substrate measured after 40 mins in presence of [gamma33P]ATP by scintillation counting method.
The next test is filed under the species Homo sapiens. Nature of the test: Inhibition of recombinant full-length human JNK2alpha2 S51N mutant at 10 uM using ATF2 as substrate measured after 40 mins in presence of [gamma33P]ATP by scintillation counting method.
For test [15], the target named is Serine/threonine-protein kinase PRP4 homolog (Homo sapiens) (UniProt Q13523). Nature of the test: Inhibition of human PRP4 (663 to end residues) using casein as substrate measured after 40 mins in presence of [gamma33P]ATP by scintillation counting method. The procedure, abridged: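 Kinase panel of 422 kinases screened by Eurofins KinaseProfiler at a single test-compound concentration of 10 µM.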

The target in test [16] is Bromodomain adjacent to zinc finger domain protein 2B (Homo sapiens) (UniProt Q9UIF8). In words: Binding affinity to human partial length BAZ2B (S2054 to S2168 residues) expressed in bacterial expression system at 1 uM by BROMOscan assay. In short, it runs like this: as §1
Test [17] relates to Serine/threonine-protein kinase Sgk2 (Homo sapiens), Q9HBY8 [S416D]. Nature of the test: Inhibition of recombinant human SGK2 S416D mutant (54 to end residues) at 10 uM using GRPRTSSFAEGKK as substrate measured after 40 mins in presence of [gamma33P]ATP by scintillation counting method.
Serine/threonine-protein kinase Sgk2 (Homo sapiens), Q9HBY8 [S416D], sequence (Q9HBY8 1-367 with tags or gaps S416D): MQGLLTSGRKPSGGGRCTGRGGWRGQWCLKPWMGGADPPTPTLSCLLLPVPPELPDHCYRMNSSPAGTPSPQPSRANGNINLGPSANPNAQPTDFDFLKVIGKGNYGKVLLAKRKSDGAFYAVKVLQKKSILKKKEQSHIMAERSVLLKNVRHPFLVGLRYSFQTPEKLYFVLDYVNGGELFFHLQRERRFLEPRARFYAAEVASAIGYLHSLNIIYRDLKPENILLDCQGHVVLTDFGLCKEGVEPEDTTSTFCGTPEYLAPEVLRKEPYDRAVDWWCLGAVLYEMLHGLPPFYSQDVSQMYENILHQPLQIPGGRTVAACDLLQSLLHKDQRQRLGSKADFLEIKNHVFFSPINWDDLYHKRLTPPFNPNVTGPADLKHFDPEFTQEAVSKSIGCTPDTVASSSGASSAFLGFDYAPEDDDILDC
The target of test [18] is NUAK family SNF1-like kinase 1 (Homo sapiens) (UniProt O60285). In words: Inhibition of recombinant human ARK5 (2 to end residues) at 10 uM using KKKVSRSGLYRSPSMPENLNRPR as substrate measured after 40 mins in presence of [gamma33P]ATP by scintillation counting method.
In test [19] the target is Serine/threonine-protein kinase ULK1 (Homo sapiens) (UniProt O75385). Nature of the test: Inhibition of human ULK1 (1 to 314 residues) using casein as substrate measured after 40 mins in presence of [gamma33P]ATP by scintillation counting method.
Test [20] has as its target Serine/threonine-protein kinase D2 (Homo sapiens) (UniProt Q9BZL6). In words: Inhibition of recombinant full-length human PKD2 at 10 uM using KKLNRTLSVA as substrate measured after 40 mins in presence of [gamma33P]ATP by scintillation counting method.
Test [21] has as its target Cyclin-dependent kinase 2/cyclin E1 (Homo sapiens) (UniProt P24864+P24941). In words: Inhibition of recombinant full-length human CDK2/cyclinE at 10 uM using histone H1 as substrate measured after 40 mins in presence of [gamma33P]ATP by scintillation counting method. Format: protein-complex assay.
In test [22] the target is Serine/threonine-protein kinase 17B (Homo sapiens) (UniProt O94768). Nature of the test: Inhibition of recombinant full-length human DRAK2 at 10 uM using KKRPQRRYSNVF as substrate measured after 120 mins in presence of [gamma33P]ATP by scintillation counting method.
Serine/threonine-protein kinase 17B (Homo sapiens), sequence (O94768 whole entry): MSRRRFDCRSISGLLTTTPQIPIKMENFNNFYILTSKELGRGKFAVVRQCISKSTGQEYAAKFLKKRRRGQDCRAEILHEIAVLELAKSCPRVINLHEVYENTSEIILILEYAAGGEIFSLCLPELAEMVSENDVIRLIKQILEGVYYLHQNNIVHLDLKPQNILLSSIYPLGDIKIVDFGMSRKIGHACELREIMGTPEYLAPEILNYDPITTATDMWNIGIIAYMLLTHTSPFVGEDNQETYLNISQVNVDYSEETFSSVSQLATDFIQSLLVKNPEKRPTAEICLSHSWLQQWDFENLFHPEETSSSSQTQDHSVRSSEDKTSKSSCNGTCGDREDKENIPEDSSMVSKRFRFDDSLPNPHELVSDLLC

The source made the active and inactive calls. No cut-off for these calls is given here.

Histone acetyltransferase p300 (Homo sapiens), sequence (Q09472 whole entry): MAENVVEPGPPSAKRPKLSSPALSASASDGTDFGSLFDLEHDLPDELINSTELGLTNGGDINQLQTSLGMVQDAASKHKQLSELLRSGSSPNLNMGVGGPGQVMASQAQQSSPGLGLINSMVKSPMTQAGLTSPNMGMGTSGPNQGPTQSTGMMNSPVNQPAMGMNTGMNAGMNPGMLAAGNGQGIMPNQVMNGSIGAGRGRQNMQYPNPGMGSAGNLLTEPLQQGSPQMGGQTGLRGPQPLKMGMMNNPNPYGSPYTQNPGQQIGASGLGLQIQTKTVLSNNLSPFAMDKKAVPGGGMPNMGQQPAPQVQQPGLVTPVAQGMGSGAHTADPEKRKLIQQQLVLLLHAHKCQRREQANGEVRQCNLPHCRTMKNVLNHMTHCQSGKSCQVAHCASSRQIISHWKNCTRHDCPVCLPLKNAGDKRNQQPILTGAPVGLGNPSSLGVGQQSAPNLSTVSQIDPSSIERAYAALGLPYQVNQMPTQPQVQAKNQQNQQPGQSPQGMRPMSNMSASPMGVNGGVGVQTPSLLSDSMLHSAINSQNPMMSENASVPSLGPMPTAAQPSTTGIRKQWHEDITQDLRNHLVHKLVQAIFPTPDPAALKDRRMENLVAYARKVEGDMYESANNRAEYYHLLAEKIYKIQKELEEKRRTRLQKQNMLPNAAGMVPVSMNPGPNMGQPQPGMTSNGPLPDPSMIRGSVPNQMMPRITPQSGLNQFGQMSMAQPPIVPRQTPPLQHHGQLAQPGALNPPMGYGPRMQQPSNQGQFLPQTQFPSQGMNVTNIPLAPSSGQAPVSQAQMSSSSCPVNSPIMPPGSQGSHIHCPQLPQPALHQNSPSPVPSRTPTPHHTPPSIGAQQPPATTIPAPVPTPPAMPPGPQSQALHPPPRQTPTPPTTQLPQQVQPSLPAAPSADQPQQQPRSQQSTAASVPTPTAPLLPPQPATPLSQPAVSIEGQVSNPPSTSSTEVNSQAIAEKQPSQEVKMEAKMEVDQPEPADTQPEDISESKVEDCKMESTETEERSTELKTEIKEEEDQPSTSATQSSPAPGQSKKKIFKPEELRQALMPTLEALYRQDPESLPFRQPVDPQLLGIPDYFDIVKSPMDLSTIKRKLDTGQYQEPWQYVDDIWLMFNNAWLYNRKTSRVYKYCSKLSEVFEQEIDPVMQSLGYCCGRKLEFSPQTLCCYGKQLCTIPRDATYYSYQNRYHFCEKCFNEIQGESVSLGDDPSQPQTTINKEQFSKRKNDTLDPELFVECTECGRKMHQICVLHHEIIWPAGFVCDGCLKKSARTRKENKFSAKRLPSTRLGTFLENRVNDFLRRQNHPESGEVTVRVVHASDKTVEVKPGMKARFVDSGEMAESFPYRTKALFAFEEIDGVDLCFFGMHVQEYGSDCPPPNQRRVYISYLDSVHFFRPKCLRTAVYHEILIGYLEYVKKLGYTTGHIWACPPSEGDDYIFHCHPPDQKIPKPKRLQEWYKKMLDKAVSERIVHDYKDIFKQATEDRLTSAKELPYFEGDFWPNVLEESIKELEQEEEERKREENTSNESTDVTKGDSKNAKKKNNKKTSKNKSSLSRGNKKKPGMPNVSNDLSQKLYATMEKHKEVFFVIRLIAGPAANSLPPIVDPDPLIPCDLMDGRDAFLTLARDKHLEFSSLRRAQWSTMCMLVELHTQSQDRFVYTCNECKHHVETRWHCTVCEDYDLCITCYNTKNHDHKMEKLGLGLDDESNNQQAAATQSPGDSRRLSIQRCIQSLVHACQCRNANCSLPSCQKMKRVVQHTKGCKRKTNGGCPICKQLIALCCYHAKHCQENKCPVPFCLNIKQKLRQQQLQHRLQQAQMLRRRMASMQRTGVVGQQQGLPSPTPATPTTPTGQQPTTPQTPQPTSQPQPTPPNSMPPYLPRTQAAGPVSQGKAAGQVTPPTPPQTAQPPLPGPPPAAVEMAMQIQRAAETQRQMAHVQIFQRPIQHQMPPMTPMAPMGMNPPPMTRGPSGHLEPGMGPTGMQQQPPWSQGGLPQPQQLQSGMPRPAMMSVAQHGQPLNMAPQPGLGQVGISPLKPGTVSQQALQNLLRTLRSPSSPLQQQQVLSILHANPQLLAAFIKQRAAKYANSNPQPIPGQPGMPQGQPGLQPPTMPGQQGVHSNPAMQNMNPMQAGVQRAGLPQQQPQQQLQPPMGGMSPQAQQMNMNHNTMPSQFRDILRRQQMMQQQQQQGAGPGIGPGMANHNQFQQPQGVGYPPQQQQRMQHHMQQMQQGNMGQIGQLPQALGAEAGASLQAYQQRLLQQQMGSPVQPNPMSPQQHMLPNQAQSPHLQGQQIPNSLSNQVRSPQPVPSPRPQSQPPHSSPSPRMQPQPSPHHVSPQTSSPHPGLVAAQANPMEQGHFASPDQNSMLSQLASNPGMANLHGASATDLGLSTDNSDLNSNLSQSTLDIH
SRSF protein kinase 3 (Homo sapiens), sequence (Q9UPE1 whole entry): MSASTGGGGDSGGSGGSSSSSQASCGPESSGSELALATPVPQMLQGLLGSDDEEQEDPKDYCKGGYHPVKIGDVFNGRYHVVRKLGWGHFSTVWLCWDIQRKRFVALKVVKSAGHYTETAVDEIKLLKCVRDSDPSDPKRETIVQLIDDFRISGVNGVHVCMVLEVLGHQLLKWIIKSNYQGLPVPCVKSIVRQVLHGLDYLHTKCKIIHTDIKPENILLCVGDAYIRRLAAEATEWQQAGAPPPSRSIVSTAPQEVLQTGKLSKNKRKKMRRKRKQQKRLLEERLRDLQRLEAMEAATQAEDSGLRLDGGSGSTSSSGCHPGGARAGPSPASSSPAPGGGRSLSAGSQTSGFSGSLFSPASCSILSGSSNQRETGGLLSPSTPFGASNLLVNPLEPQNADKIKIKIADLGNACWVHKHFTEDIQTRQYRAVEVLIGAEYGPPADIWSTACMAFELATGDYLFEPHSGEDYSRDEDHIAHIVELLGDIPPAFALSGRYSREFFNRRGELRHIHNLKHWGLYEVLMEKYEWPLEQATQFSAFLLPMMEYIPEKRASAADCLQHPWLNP
Serine/threonine-protein kinase D2 (Homo sapiens), sequence (Q9BZL6 whole entry): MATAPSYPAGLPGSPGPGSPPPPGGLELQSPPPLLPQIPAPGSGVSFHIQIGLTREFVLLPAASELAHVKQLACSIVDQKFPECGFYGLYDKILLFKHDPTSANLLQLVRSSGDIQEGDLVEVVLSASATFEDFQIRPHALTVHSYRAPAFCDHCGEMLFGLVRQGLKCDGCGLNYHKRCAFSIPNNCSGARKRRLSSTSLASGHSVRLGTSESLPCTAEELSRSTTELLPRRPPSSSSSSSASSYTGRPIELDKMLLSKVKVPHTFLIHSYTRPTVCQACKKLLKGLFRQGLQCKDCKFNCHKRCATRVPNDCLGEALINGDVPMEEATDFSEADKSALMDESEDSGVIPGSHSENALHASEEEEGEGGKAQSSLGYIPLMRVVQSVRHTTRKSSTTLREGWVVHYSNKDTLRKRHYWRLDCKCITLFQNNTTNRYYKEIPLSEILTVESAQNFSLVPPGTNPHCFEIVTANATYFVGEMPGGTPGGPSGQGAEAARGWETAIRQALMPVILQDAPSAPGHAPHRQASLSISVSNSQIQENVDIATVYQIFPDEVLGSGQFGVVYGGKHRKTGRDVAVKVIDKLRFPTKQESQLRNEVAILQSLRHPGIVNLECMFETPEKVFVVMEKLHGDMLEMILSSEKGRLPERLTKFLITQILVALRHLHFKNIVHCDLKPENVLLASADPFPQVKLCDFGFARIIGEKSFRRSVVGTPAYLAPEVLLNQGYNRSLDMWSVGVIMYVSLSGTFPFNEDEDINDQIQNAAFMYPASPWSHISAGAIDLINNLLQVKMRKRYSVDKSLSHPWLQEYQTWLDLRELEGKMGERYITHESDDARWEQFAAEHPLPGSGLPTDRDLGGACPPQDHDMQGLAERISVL

As to `CN1C[C@H](Nc2nc3cc[nH]c3c(=O)n2C)C[C@H](c2ccc3c(c2)OCCO3)C1`, the inhibition result in test [1], in test [2], in [6], in test [7], in test [8] and in test [9] was “inactive” each time. The inhibition result (in test [10]; in test [11]; in test [12]; in [13]; in [14]; in the test listed under Homo sapiens) was “inactive” in each case. The inhibition result in test [15], in [17], in test [18], in test [19], in test [20] and in [21] was “inactive” in each case. In addition, the inhibition result in test [22] was “inactive”. The result in test [3] and in [16] was Active. Besides, the ΔTm in test [4] and in [5] was 0.1 °C throughout.

As usually defined, the ΔTm is the shift of the melting midpoint relative to a reference.
